The text below walks through data of article PMC2115978 (The Journal of Cell Biology, 1990).

Like-named read-outs stand apart in the source and are kept apart here.

The subject of data set [1] is endosomal insulin degrading activity (GE fraction). It counts as biochemical, rat. The conditions noted are these: for effect on endosomal 125I-insulin degradation (in words): concentrations as in Tables I and II.
The next data set has as its target insulin receptor (Rattus norvegicus, UniProt P15127). In words: PEG precipitation of insulin-receptor complexes in endosomes. It counts as binding. The conditions noted are these: for effect on insulin dissociation from receptor: 15 min, presence or absence of ATP, PCMB 1 mM.
For the next data set, the system named is macrophage endosomes. The conditions noted are these: identical cell-free system; cited from earlier work.
Data set [2] has as its system GE fraction proton translocase activity. In words: Cell-free ATP-dependent acidification assay. It counts as biochemical, rat. The conditions noted are these: 1 µM added at end of incubation; acridine orange absorbance 492/540 nm. The method in brief: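 Pelleted at 16,000 g for 1 h, Dounce-resuspended, equilibrated 3-6 h at 4°C. Acridine orange 6 µM, ATP 0.4 mM (final); initial quench rates recorded. Test compound 1 µM added after incubation.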

The test system of data set [3] is endosomal protease(s) of rat liver endosomes (GE fraction). It counts as in vitro ADME. The conditions noted are these: mean ± SD, n = 3; for degradation within isolated endosomes by acid precipitation: cell-free system, 37C, up to 60 min, 10% TCA.
The test system is the same in data set [4]. In words: Sephadex G-50 chromatography of radioactivity acid-extracted from endosomes. The format is in vitro ADME.
For data set [5] the following is noted: cited from earlier work.
The nature of data set [6]: Internalization of injected 125I-insulin into GE fraction of liver. The format is in vivo, rat. The conditions noted are these: 5 min after portal vein injection, 100 ng/100 g bw; mean ± SD, n = 9.
A further data set deals with EGF receptor. The conditions noted are these: freshly prepared endosomes; ref 49a; cited from earlier work.
A further data set addresses T1, prolactin receptor (Rattus norvegicus, UniProt P05710).
T1 sequence (P05710 20-310 isoform P05710-3 limits assumed): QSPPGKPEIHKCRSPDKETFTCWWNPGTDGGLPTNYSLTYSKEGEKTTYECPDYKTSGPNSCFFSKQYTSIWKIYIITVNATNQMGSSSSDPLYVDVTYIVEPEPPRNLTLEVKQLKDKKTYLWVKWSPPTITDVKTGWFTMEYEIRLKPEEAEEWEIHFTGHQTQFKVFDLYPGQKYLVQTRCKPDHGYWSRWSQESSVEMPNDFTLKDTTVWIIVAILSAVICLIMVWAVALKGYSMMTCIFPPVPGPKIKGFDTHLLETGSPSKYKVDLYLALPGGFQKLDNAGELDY
In words: Prolactin dissociation from its receptor in endosomes. The format is binding.

Where [7] appears, read: Table II, 10 µM, 0-30 min, mean ± SD, n = 3.
Where [8] appears, read: Table II, 1 mM, 0-30 min, mean ± SD, n = 3.
Setting [9] is: Table I, 1 mM, acid solubility at 30 min, mean ± SD of 3 experiments.
Where [10] appears, read: Table II, 50 µM, 0-30 min, mean ± SD, n = 3.
[11] abbreviates: Table II, nucleotide 10 mM (in place of ATP), 0-30 min, mean ± SD, n = 3.
Where [12] appears, read: Table II, 2 mM, 0-30 min, mean ± SD, n = 3.

Chain of insulin receptor (P15127 27-759 limits assumed): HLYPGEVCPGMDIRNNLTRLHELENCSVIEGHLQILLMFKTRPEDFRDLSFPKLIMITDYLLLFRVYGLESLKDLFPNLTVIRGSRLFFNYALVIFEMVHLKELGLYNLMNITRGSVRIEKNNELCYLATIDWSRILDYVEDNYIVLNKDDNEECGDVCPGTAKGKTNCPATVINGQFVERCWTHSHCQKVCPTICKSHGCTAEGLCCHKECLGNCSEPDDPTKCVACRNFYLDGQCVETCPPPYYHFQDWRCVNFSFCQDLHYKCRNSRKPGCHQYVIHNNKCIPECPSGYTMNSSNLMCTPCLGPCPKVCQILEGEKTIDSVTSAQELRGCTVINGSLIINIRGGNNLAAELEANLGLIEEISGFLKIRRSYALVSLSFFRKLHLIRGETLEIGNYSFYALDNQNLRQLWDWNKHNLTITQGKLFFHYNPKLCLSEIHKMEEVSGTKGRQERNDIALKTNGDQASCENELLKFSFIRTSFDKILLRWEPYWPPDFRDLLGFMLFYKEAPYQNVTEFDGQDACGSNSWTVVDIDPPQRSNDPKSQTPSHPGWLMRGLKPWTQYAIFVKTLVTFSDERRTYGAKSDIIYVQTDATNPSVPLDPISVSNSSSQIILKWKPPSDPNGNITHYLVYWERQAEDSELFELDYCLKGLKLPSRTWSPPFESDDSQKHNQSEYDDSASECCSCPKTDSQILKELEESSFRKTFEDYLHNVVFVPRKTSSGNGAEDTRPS
Chain of insulin receptor (P15127 764-1383 partner limits assumed): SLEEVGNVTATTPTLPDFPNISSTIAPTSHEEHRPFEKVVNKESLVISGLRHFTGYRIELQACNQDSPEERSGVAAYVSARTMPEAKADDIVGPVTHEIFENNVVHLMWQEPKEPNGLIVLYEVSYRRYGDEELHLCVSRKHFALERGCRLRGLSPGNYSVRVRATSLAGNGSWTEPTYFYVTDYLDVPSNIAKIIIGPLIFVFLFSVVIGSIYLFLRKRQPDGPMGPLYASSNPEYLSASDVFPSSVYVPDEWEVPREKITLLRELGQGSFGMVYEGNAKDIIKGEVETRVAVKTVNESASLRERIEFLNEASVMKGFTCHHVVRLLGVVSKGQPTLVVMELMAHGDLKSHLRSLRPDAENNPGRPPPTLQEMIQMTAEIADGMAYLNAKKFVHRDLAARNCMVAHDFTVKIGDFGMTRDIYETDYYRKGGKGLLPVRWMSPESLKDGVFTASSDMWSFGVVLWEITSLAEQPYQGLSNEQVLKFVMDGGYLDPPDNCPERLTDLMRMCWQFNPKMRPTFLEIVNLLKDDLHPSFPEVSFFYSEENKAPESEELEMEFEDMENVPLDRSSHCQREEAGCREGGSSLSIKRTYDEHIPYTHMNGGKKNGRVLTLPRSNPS

With `C(=NC1CCCCC1)=NC1CCCCC1` [DCCD, dicyclohexylcarbodiimide], the “125I-insulin degraded (percentage of control)” value in data set [1] (setting [7]) is reported as 50.4%; in [1] (setting [8]), 38.7%. Besides, in data set [1] (30 min), the “effect on endosomal 125I-insulin degradation (in words)” value (“effect … (in words)” below) is given as “significant inhi- bition”.
For the molecule `O=C(O)c1cc[c]([Hg][Cl])cc1` [PCMB, p-chloromercuribenzoic acid], the “effect on insulin dissociation from receptor” value at insulin receptor is on record as “inhibited”. Besides, the “inhibition of 125I-insulin degradation” value in data set [1] (1 mM, 30 min) is given as 100%. Also, in data set [1] (setting [9]), the “125I-insulin degraded (percentage of control)” value was found to be 0%. Also, in [1] (30 min), the “effect … (in words)” value is reported as “Significant inhibition”.
With `O=S(=O)(F)Cc1ccccc1` [PMSF], the “effect on degradation of mannose-BSA in macrophage endosomes” value (“effect on degradation of mannose-BSA” below) with macrophage endosomes is given as “inhibition of degradation”. For the same molecule, the “125I-insulin degraded (percentage of control)” value in [1] (setting [9]) is 89.2%. The “effect … (in words)” value in [1] (30 min) is given as “no significant effect”.
As for `CO[C@@H]1C[C@@H](C[C@H]2CC[C@H](C)[C@H]([C@@H](C)C(=O)O)O2)O[C@]2(O[C@](C)([C@H]3CC[C@@](C)([C@@H]4O[C@@H]([C@H]5O[C@@](O)(CO)[C@H](C)C[C@@H]5C)C[C@@H]4C)O3)C[C@H]2C)[C@@H]1C` [Nigericin], the “effect on ATP-generated pH gradients of GE fraction” value in [2] is on record as “dissipated rapidly”. Also, the “inhibition of 125I-insulin degradation” value in data set [1] (50 µM, 30 min) is listed as ~ 80%. In data set [1] (setting [10]), the “125I-insulin degraded (percentage of control)” value turned out to be 17.4%. Moreover, the “effect … (in words)” value in data set [1] (30 min) is recorded as “inhibited markedly”.
Regarding `Nc1ncnc2c1ncn2[C@@H]1O[C@H](COP(=O)(O)OP(=O)(O)OP(=O)(O)O)[C@@H](O)[C@H]1O` [ATP], the “125I-insulin degraded (percentage of control)” value in [1] (setting [11]) stood at 100%.
For `Nc1ncnc2c1ncn2[C@@H]1O[C@H](COP(=O)(O)OP(=O)(O)NP(=O)(O)O)[C@@H](O)[C@H]1O` [AMP- PNP], the “125I-insulin degraded (percentage of control)” value in [1] (setting [11]) was 24.5%.
In the case of Aprotinin, the “effect … (in words)” value in data set [1] (30 min) was “no significant effect”.
Regarding `Nc1nc2c(ncn2[C@@H]2O[C@H](COP(=O)(O)OP(=O)(O)OP(=O)(O)O)[C@@H](O)[C@H]2O)c(=O)[nH]1` [GTP], the “125I-insulin degraded (percentage of control)” value in data set [1] (setting [11]) worked out at 52.8%.
For Valinomycin, in [1] (50 µM, 30 min), the “inhibition of 125I-insulin degradation” value is 17%.
On to Bacitracin, for which the “inhibition of 125I-insulin degradation” value in [1] (5 mg/ml, 30 min) was found to be 40%. The “effect … (in words)” value in [1] (30 min) was “Significant inhibition”.
For Pepstatin, the “effect on degradation of mannose-BSA” value with macrophage endosomes is “inhibition of degradation”. In addition, in [1] (30 min), the “effect … (in words)” value is given as “no significant effect”.
For the molecule `CCN(CC)CCCC(C)Nc1ccnc2cc(Cl)ccc12` (centres unmarked) [Chioroquine, chloroquine], the “inhibition of 125I-insulin degradation” value in data set [1] (2 mM, 30 min) is reported as ~ 80%. In data set [1] (setting [12]), the “125I-insulin degraded (percentage of control)” value was found to be 16.3%. Also, in data set [1] (30 min), the “effect … (in words)” value is on record as “inhibited markedly”.
On to `c1cnc2c(c1)ccc1cccnc12` [1,10-Phenanthroline, 1,10-phenanthroline], for which the “effect on insulin dissociation from receptor” value at insulin receptor is given as “inhibited”. The “inhibition of 125I-insulin degradation” value in data set [1] (1 mM, 30 min) was determined as 91%. In [1] (setting [9]), the “125I-insulin degraded (percentage of control)” value is 8.8%. Further, in data set [1] (30 min), the “effect … (in words)” value is “Significant inhibition”.
Turning to Triton X-100, the “125I-insulin degraded (percentage of control)” value in data set [1] (Table I, detergent 0.1%, 30 min, mean ± SD of 3 experiments) is given as 22.9%. In [1] (30 min), the “effect … (in words)” value was “Significant inhibition”.
For the molecule Leupeptin, the “effect on degradation of mannose-BSA” value in the data set on macrophage endosomes is “inhibition of degradation”. The “effect … (in words)” value in [1] (30 min) is “no significant effect”.
On to `CC[C@H]1/C=C/C=C/C[C@@H](C)[C@H](O)[C@@](C)(O)C(=O)[C@@H](C)[C@H](O)[C@@H](C)C(=O)[C@@H](C)[C@H](O)[C@@H](C)/C=C/C(=O)O[C@@H]2[C@H](C)[C@H](CC1)O[C@]1(CC[C@H](C)[C@H](C[C@@H](C)O)O1)[C@H]2C` [Oligomycin], for which, in [1] (Table II, 5 µg/ml, 0-30 min, mean ± SD, n = 3), the “125I-insulin degraded (percentage of control)” value stood at 90.2%. Moreover, the “effect … (in words)” value in data set [1] (30 min) was “little effect”.
As for “125I-insulin: Porcine insulin (26.8 IU/mg, Eli Lilly) radioiodinated by the chloramine T method”, the “intact 125I-insulin (acid precipitable) retained in freshly prepared endosomes” value with insulin receptor (0 min) is given as 82%. Moreover, in the data set with insulin receptor (15 min incubation +ATP), the degradation of insulin is listed as 5.8 ng.mg cell fraction protein-1 and the “dissociation of insulin from receptor” value is 1.7 ng insulin.mg cell fraction pr. Also, in the data set with insulin receptor (15 min incubation minus ATP), the “loss and degradation of free insulin” value is on record as 2.1 ng.mg cell fraction protein-1; the “loss of receptor-bound insulin” value is listed as “no loss”. Moreover, the “internalized ligand dissociated from receptor” value with insulin receptor (freshly prepared endosomes) came to 59%. In the data set with insulin receptor (freshly prepared endosomes, 0 min), the “proportion of intact insulin that was receptor-bound (PEG precipitable)” value was determined as 41%. Moreover, the “125I-insulin degraded (percentage of control)” value in [3] (Table II, no nucleotide added (minus ATP), 0-30 min) amounted to 35.4%. Besides, the “increase in size of peak eluting at position of radioiodotyrosine (peak III)” value in data set [4] (after 15 min incubation, rats given 2 µg 125I-insulin/100 g bw) is reported as “threefold increase”. The “t1/2 of in vivo insulin clearance” value in data set [5] is on record as 6 min. Also, the “enrichment in GE fraction compared to parent homogenate” value in [6] is listed as 40 + 4 fold.
As to `CC[C@@]1([C@@H]2O[C@@H]([C@H]3O[C@@](O)(CO)[C@H](C)C[C@@H]3C)C[C@@H]2C)CC[C@H]([C@]2(C)CC[C@]3(C[C@H](O)[C@@H](C)[C@@H]([C@@H](C)[C@@H](OC)[C@H](C)C(=O)O)O3)O2)O1` [Monensin], in data set [1] (50 µM, 30 min), the “inhibition of 125I-insulin degradation” value was ~ 80%. For the same molecule, the “125I-insulin degraded (percentage of control)” value in [1] (setting [10]) was 20.6%. Moreover, in data set [1] (30 min), the “effect … (in words)” value was “inhibited markedly”.
On to `[O]=[V]([O-])([O-])[O-]` [Vanadate], for which, in data set [1] (Table II, 100 µM, 0-30 min, mean ± SD, n = 3), the “125I-insulin degraded (percentage of control)” value is on record as 99.9%. Further, the “effect … (in words)” value in data set [1] (30 min) is “little effect”.
On to `CCN1C(=O)C=CC1=O` [NEM, N-ethylmaleimide], for which the “125I-insulin degraded (percentage of control)” value turned out to be 23.6% in data set [1] (setting [7]) and 26.8% in [1] (setting [8]). Moreover, the “effect … (in words)” value in [1] (30 min) is reported as “significant inhi- bition”; in [1] (30 min, listed as N-ethylmaleimide (NEM)), “inhibited markedly”.
As to `N=C(N)NC(=O)c1nc(Cl)c(N)nc1N` [Amiloride], the “125I-insulin degraded (percentage of control)” value in data set [1] (setting [12]) amounted to 96.6%. For the same molecule, in [1] (30 min), the “effect … (in words)” value is “little effect”.
Take “125I-EGF: mouse epidermal growth factor (Collaborative Research) radioiodinated by chloramine T method”: the “degradation within isolated endosomes by acid precipitation” value in [3] is reported as “not detectable”. For the same molecule, the “degradation within isolated endosomes by Sephadex G-50 chromatography” value in [4] (0 vs 15 min incubation in cell-free system) is “not detectable”. Besides, the “ligand dissociated from receptor” value in the data set with EGF receptor is reported as 43%.
Regarding Antipain, the “effect on degradation of mannose-BSA” value in the data set on macrophage endosomes is “inhibition of degradation”. Also, the “effect … (in words)” value in data set [1] (30 min) is given as “no significant effect”.
As to `Nc1ncnc2c1ncn2[C@@H]1O[C@H](COP(=O)(O)OP(=O)(O)O)[C@@H](O)[C@H]1O` [ADP], the “125I-insulin degraded (percentage of control)” value in data set [1] (setting [11]) was 40.0%.
With `O=C(O)CN(CCN(CC(=O)O)CC(=O)O)CC(=O)O` [EDTA], in data set [1] (30 min), the “effect … (in words)” value was “no significant effect”.

B1: 125I-prolactin: ovine prolactin (30.5 IU/mg) radioiodinated by chloramine T method (protein, UniProt P01240 31-229, looked up)
Prolactin: TPVCPNGPGNCQVSLRDLFDRAVMVSHYIHNLSSEMFNEFDKRYAQGKGFITMALNSCHTSSLPTPEDKEQAQQTHHEVLMSLILGLLRSWNDPLYHLVTEVRGMKGVPDAILSRAIEIEEENKRLLEGMEMIFGQVIPGAKETEPYPVWSGLPSLQTKDEDARHSAFYNLLHCLRRDSSKIDTYLKLLNCRIIYNNNC
modifications: 125I radiolabel
On to B1, for which the “degradation within isolated endosomes by acid precipitation” value in data set [3] is given as “No degradation”. The “internalized ligand dissociated from receptor” value is 50% in the data set with prolactin receptor (after 15 min incubation in cell-free system) and 60% with prolactin receptor (before incubation (freshly isolated endosomes)).
